Experiments:
Type in all cases: functional
[1] = test system: Enterococcus faecium; assay: Antibacterial activity against Enterococcus faecium 14-6 after 18 to 24 hrs by two-fold serial dilution method
In short: (§1)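 Twofold serial dilution in agar media against Gram-positive and Gram-negative strains. Plates incubated at 35 °C for 18–24 h. MIC read as the lowest compound concentration giving complete inhibition of bacterial growth.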

[2] = test system: Staphylococcus aureus; assay: Antibacterial activity against methicillin-resistant Staphylococcus aureus 14-5 after 18 to 24 hrs by two-fold serial dilution method
In short: (§2)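 Agar media, standard twofold serial dilution. MIC is the lowest concentration giving complete inhibition of bacterial growth after incubation at 35 °C for 18–24 h. Ciprofloxacin and levofloxacin were run as comparators.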

[3] = test system: Enterococcus faecium; assay: Potency index, ratio of ciprofloxacin MIC to compound MIC for Enterococcus faecium 14-5
[4] = test system: Staphylococcus epidermidis; assay: Antibacterial activity against methicillin-resistant Staphylococcus epidermidis 14-39 after 18 to 24 hrs by two-fold serial dilution method; in short: as §2
[5] = test system: Staphylococcus aureus; assay: Antibacterial activity against Staphylococcus aureus CMCC 26003 after 18 to 24 hrs by two-fold serial dilution method; in short: as §1
[6] = test system: Klebsiella pneumoniae; assay: Antibacterial activity against Klebsiella pneumoniae 14-4 after 18 to 24 hrs by two-fold serial dilution method; in short: as §1
[7] = test system: Streptococcus pneumoniae; assay: Antibacterial activity against methicillin-resistant Streptococcus pneumoniae ATCC 19615 after 18 to 24 hrs by two-fold serial dilution method; in short: as §2
[8] = test system: Staphylococcus aureus; assay: Potency index, ratio of levofloxacin MIC to compound MIC for methicillin-resistant Staphylococcus aureus 14-4
[9] = test system: Enterococcus faecalis; assay: Antibacterial activity against Enterococcus faecalis 14-2 after 18 to 24 hrs by two-fold serial dilution method; in short: as §1
[10] = test system: Enterococcus faecium; assay: Antibacterial activity against Enterococcus faecium 14-5 after 18 to 24 hrs by two-fold serial dilution method; in short: as §1
[11] = test system: Staphylococcus epidermidis; assay: Potency index, ratio of levofloxacin MIC to compound MIC for methicillin-resistant Staphylococcus epidermidis 14-37
[12] = test system: Enterococcus faecium; assay: Potency index, ratio of ciprofloxacin MIC to compound MIC for Enterococcus faecium 14-2
[13] = test system: Staphylococcus aureus; assay: Potency index, ratio of ciprofloxacin MIC to compound MIC for methicillin-resistant Staphylococcus aureus 14-4
[14] = test system: Enterococcus faecalis; assay: Potency index, ratio of levofloxacin MIC to compound MIC for Enterococcus faecalis 14-2
[15] = test system: Klebsiella pneumoniae; assay: Antibacterial activity against extended-spectrum beta-lactamase producing Klebsiella pneumoniae 14-19 after 18 to 24 hrs by two-fold serial dilution method; in short: as §1
[16] = test system: Staphylococcus aureus; assay: Antibacterial activity against methicillin-sensitive Staphylococcus aureus 14-3 after 18 to 24 hrs by two-fold serial dilution method; in short: as §1
[17] = test system: Enterococcus faecium; assay: Potency index, ratio of levofloxacin MIC to compound MIC for Enterococcus faecium 14-2
[18] = test system: Enterococcus faecalis; assay: Potency index, ratio of levofloxacin MIC to compound MIC for Enterococcus faecalis 14-1
[19] = test system: Escherichia coli; assay: Antibacterial activity against Escherichia coli ATCC 25922 after 18 to 24 hrs by two-fold serial dilution method; in short: as §1
[20] = test system: Pseudomonas aeruginosa; assay: Antibacterial activity against Pseudomonas aeruginosa 14-9 after 18 to 24 hrs by two-fold serial dilution method; in short: as §1
[21] = test system: Enterococcus faecium; assay: Potency index, ratio of ciprofloxacin MIC to compound MIC for Enterococcus faecium 14-6
[22] = test system: Klebsiella pneumoniae; assay: Antibacterial activity against Klebsiella pneumoniae 14-2 after 18 to 24 hrs by two-fold serial dilution method; in short: as §1
[23] = test system: Staphylococcus epidermidis; assay: Antibacterial activity against methicillin-resistant Staphylococcus epidermidis 14-22 after 18 to 24 hrs by two-fold serial dilution method; in short: as §2
[24] = test system: Staphylococcus epidermidis; assay: Antibacterial activity against methicillin-resistant Staphylococcus epidermidis 14-21 after 18 to 24 hrs by two-fold serial dilution method; in short: as §2
[25] = test system: Enterococcus faecalis; assay: Potency index, ratio of ciprofloxacin MIC to compound MIC for Enterococcus faecalis 14-1
[26] = test system: Staphylococcus epidermidis; assay: Antibacterial activity against methicillin-resistant Staphylococcus epidermidis 14-37 after 18 to 24 hrs by two-fold serial dilution method; in short: as §2
[27] = test system: Escherichia coli; assay: Antibacterial activity against extended-spectrum beta-lactamase producing Escherichia coli 14-2 after 18 to 24 hrs by two-fold serial dilution method; in short: as §1
[28] = test system: Staphylococcus epidermidis; assay: Potency index, ratio of ciprofloxacin MIC to compound MIC for methicillin-resistant Staphylococcus epidermidis 14-22
[29] = test system: Enterococcus faecium; assay: Potency index, ratio of levofloxacin MIC to compound MIC for Enterococcus faecium 14-6
[30] = test system: Pseudomonas aeruginosa; assay: Antibacterial activity against Pseudomonas aeruginosa ATCC 27853 after 18 to 24 hrs by two-fold serial dilution method; in short: as §1
[31] = test system: Escherichia coli; assay: Antibacterial activity against Escherichia coli 14-1 after 18 to 24 hrs by two-fold serial dilution method; in short: as §1
[32] = test system: Staphylococcus epidermidis; assay: Potency index, ratio of levofloxacin MIC to compound MIC for methicillin-resistant Staphylococcus epidermidis 14-22
[33] = test system: Pseudomonas aeruginosa; assay: Antibacterial activity against Pseudomonas aeruginosa 14-14 after 18 to 24 hrs by two-fold serial dilution method; in short: as §1
[34] = test system: Staphylococcus aureus; assay: Potency index, ratio of ciprofloxacin MIC to compound MIC for methicillin-resistant Staphylococcus aureus 14-5
[35] = test system: Enterococcus faecalis; assay: Antibacterial activity against Enterococcus faecalis 14-1 after 18 to 24 hrs by two-fold serial dilution method; in short: as §1
[36] = test system: Klebsiella pneumoniae; assay: Antibacterial activity against Klebsiella pneumoniae 14-3 after 18 to 24 hrs by two-fold serial dilution method; in short: as §1
[37] = test system: Pseudomonas aeruginosa; assay: Antibacterial activity against Pseudomonas aeruginosa 14-15 after 18 to 24 hrs by two-fold serial dilution method; in short: as §1
[38] = test system: Klebsiella pneumoniae; assay: Antibacterial activity against Klebsiella pneumoniae 14-1 after 18 to 24 hrs by two-fold serial dilution method; in short: as §1
[39] = test system: Enterococcus faecalis; assay: Potency index, ratio of ciprofloxacin MIC to compound MIC for Enterococcus faecalis 14-2
[40] = test system: Pseudomonas aeruginosa; assay: Antibacterial activity against Pseudomonas aeruginosa 14-16 after 18 to 24 hrs by two-fold serial dilution method; in short: as §1
[41] = test system: Escherichia coli; assay: Antibacterial activity against extended-spectrum beta-lactamase producing Escherichia coli 14-1 after 18 to 24 hrs by two-fold serial dilution method; in short: as §1
[42] = test system: Staphylococcus epidermidis; assay: Potency index, ratio of levofloxacin MIC to compound MIC for methicillin-resistant Staphylococcus epidermidis 14-21
[43] = test system: Staphylococcus epidermidis; assay: Antibacterial activity against methicillin-sensitive Staphylococcus epidermidis 14-2 after 18 to 24 hrs by two-fold serial dilution method; in short: as §1
[44] = test system: Enterococcus faecium; assay: Potency index, ratio of levofloxacin MIC to compound MIC for Enterococcus faecium 14-5
[45] = test system: Klebsiella pneumoniae; assay: Antibacterial activity against extended-spectrum beta-lactamase producing Klebsiella pneumoniae 14-18 after 18 to 24 hrs by two-fold serial dilution method; in short: as §1
[46] = test system: Staphylococcus epidermidis; assay: Potency index, ratio of ciprofloxacin MIC to compound MIC for methicillin-resistant Staphylococcus epidermidis 14-39
[47] = test system: Staphylococcus aureus; assay: Antibacterial activity against methicillin-sensitive Staphylococcus aureus 14-4 after 18 to 24 hrs by two-fold serial dilution method; in short: as §1
[48] = test system: Staphylococcus aureus; assay: Antibacterial activity against methicillin-sensitive Staphylococcus aureus 14-1 after 18 to 24 hrs by two-fold serial dilution method; in short: as §1
[49] = test system: Klebsiella pneumoniae; assay: Antibacterial activity against extended-spectrum beta-lactamase producing Klebsiella pneumoniae 14-17 after 18 to 24 hrs by two-fold serial dilution method; in short: as §1
[50] = test system: Staphylococcus aureus; assay: Potency index, ratio of levofloxacin MIC to compound MIC for methicillin-resistant Staphylococcus aureus 14-5
[51] = test system: Staphylococcus epidermidis; assay: Potency index, ratio of ciprofloxacin MIC to compound MIC for methicillin-resistant Staphylococcus epidermidis 14-37
[52] = test system: Staphylococcus aureus; assay: Antibacterial activity against methicillin-resistant Staphylococcus aureus 14-4 after 18 to 24 hrs by two-fold serial dilution method; in short: as §2
[53] = test system: Escherichia coli; assay: Antibacterial activity against Escherichia coli 14-2 after 18 to 24 hrs by two-fold serial dilution method; in short: as §1
[54] = test system: Enterococcus faecium; assay: Antibacterial activity against Enterococcus faecium 14-2 after 18 to 24 hrs by two-fold serial dilution method; in short: as §1
[55] = test system: Staphylococcus epidermidis; assay: Potency index, ratio of ciprofloxacin MIC to compound MIC for methicillin-resistant Staphylococcus epidermidis 14-21
[56] = test system: Staphylococcus epidermidis; assay: Potency index, ratio of levofloxacin MIC to compound MIC for methicillin-resistant Staphylococcus epidermidis 14-39
[57] = test system: Mycobacterium tuberculosis; assay: Antimycobacterial activity against Mycobacterium tuberculosis H37Rv ATCC 27294 incubated for 7 days by microplate Alamar Blue assay; conditions: H37Rv ATCC 27294, 168 h
In short: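 Fluorescence read-out. MIC is the lowest concentration that reduces fluorescence by at least 90% relative to the mean of replicate bacterium-only controls. Isoniazid and rifampicin were included as reference drugs.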

O=C(O)c1cn2c3c(c(N4C/C(=N/OCc5ccccc5)C(CNC5CC5)C4)c(F)cc3c1=O)OC[C@@H]2CF (stereo partly specified)
0.03 µg/mL: MIC [47]
> 64 µg/mL: MIC [6] | MIC [27] | MIC [31] | MIC [53]
2 µg/mL: MIC [4] | MIC [23] | MIC [24] | MIC [26] | MIC [52]
0.25 µg/mL: MIC [9]
0.125 µg/mL: MIC [7]
0.015 µg/mL: MIC [16]
2: Ratio [3] | Ratio [8] | Ratio [11] | Ratio [12] | Ratio [13] | Ratio [14] | Ratio [17] | Ratio [18] | Ratio [21] | Ratio [25] | Ratio [28] | Ratio [29] | Ratio [32] | Ratio [34] | Ratio [39] | Ratio [42] | Ratio [44] | Ratio [46] | Ratio [50] | Ratio [51] | Ratio [55] | Ratio [56]
8 µg/mL: MIC [1] | MIC [10] | MIC [43]
64 µg/mL: MIC [33] | MIC [36] | MIC [37] | MIC [38] | MIC [49]
4 µg/mL: MIC [2] | MIC [41]
1 µg/mL: MIC [19] | MIC [35] | MIC [48] | MIC [54]
32 µg/mL: MIC [15] | MIC [20] | MIC [22] | MIC [30] | MIC [40] | MIC [45]
< 0.008 µg/mL: MIC [5]

CO/N=C1/CN(c2nc3c(cc2F)c(=O)c(C(=O)O)cn3-c2nc(N)c(F)cc2F)CC1(C)CNC1CC1 (stereo unspecified)
0.25 µg/mL: MIC [5]
4 µg/mL: MIC [7]
128 µg/mL: MIC [4] | MIC [10] | MIC [20] | MIC [24] | MIC [30] | MIC [35] | MIC [37] | MIC [41] | MIC [43] | MIC [53]
32 µg/mL: MIC [2] | MIC [23] | MIC [52]
8 µg/mL: MIC [9] | MIC [47]
64 µg/mL: MIC [1] | MIC [26] | MIC [54]
> 128 µg/mL: MIC [6] | MIC [15] | MIC [22] | MIC [27] | MIC [31] | MIC [33] | MIC [36] | MIC [38] | MIC [40] | MIC [45] | MIC [49]
16 µg/mL: MIC [16] | MIC [19] | MIC [48]
15.6 µg/mL: MIC90 [57]
